Measured values from ChEMBL document CHEMBL3351505, “Ultrasound-assisted synthesis of novel 1,2,3-triazoles coupled diaryl sulfone moieties by the CuAAC reaction, and biological evaluation of them as antioxidant and antimicrobial agents” (Eur J Med Chem, 2014).
≈ marks a conversion by molar mass, not a printed value. Calls of active or inactive are those of the source. The calls are words filed in the database; no cut-off is given here.

Legend:
[1] = test system: Staphylococcus aureus; experiment: Antibacterial activity against Staphylococcus aureus ATCC 29213 using 100 uL of test compound after 24 hrs by agar well diffusion method; type: functional
Summary of the method: (§1)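 Agar well diffusion. Nutrient agar was spread with bacterial suspension at 1×10⁸ CFU/mL, and 10 mm wells were cut. Wells were loaded with compound solution made at 200 mg per 1 mL DMSO. Plates were incubated 24 h at 37 °C and inhibition zones were measured. DMSO served as the negative control.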

[2] = test system: Bacillus subtilis; experiment: Antibacterial activity against Bacillus subtilis ATCC 6633 using 100 uL of test compound after 24 hrs by agar well diffusion method; type: functional; summary of the method: as §1
[3] = test system: Priestia megaterium; experiment: Antibacterial activity against Bacillus megaterium ATCC 9885 using 100 uL of test compound after 24 hrs by agar well diffusion method; type: functional; summary of the method: as §1
[4] = test system: Micrococcus luteus; experiment: Antibacterial activity against Sarcina lutea using 100 uL of test compound after 24 hrs by agar well diffusion method; type: functional; summary of the method: as §1
[5] = test system: Klebsiella pneumoniae; experiment: Antibacterial activity against Klebsiella pneumoniae ATCC 13883 using 100 uL of test compound after 24 hrs by agar well diffusion method; type: functional; summary of the method: as §1
[6] = test system: Pseudomonas aeruginosa; experiment: Antibacterial activity against Pseudomonas aeruginosa ATCC 27953 using 100 uL of test compound after 24 hrs by agar well diffusion method; type: functional; summary of the method: as §1
[7] = test system: Escherichia coli; experiment: Antibacterial activity against Escherichia coli ATCC 25922 using 100 uL of test compound after 24 hrs by agar well diffusion method; type: functional; summary of the method: as §1
[8] = test system: Candida albicans; experiment: Antifungal activity against Candida albicans NRRL Y-477 using 100 uL of test compound after 48 hrs by agar well diffusion method; type: functional
Summary of the method: as §1, with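 “Sabouraud dextrose” for “Nutrient”, “yeast or fungal” for “bacterial”, “1×10⁶” for “1×10⁸”, “48” for “24”, “28” for “37”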

[9] = test system: Saccharomyces cerevisiae; experiment: Antifungal activity against Saccharomyces cerevisiae using 100 uL of test compound after 48 hrs by agar well diffusion method; type: functional
Summary of the method: as §1, with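 “Sabouraud dextrose” for “Nutrient”, “yeast or fungal” for “bacterial”, “1×10⁶” for “1×10⁸”, “48” for “24”, “28” for “37”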

[10] = test system: Aspergillus niger; experiment: Antifungal activity against Aspergillus niger using 100 uL of test compound after 48 hrs by agar well diffusion method; type: functional
Summary of the method: as §1, with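 “Sabouraud dextrose” for “Nutrient”, “yeast or fungal” for “bacterial”, “1×10⁶” for “1×10⁸”, “48” for “24”, “28” for “37”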

[11] = test system: Staphylococcus aureus; experiment: Antibacterial activity against Staphylococcus aureus ATCC 29213 after 24 hrs by two fold serial dilution method; type: functional
[12] = test system: Bacillus subtilis; experiment: Antibacterial activity against Bacillus subtilis ATCC 6633 after 24 hrs by two fold serial dilution method; type: functional
[13] = test system: Priestia megaterium; experiment: Antibacterial activity against Bacillus megaterium ATCC 9885 after 24 hrs by two fold serial dilution method; type: functional
[14] = test system: Micrococcus luteus; experiment: Antibacterial activity against Sarcina lutea after 24 hrs by two fold serial dilution method; type: functional
[15] = test system: Klebsiella pneumoniae; experiment: Antibacterial activity against Klebsiella pneumoniae ATCC 13883 after 24 hrs by two fold serial dilution method; type: functional
[16] = test system: Pseudomonas aeruginosa; experiment: Antibacterial activity against Pseudomonas aeruginosa ATCC 27953 after 24 hrs by two fold serial dilution method; type: functional
[17] = test system: Escherichia coli; experiment: Antibacterial activity against Escherichia coli ATCC 25922 after 24 hrs by two fold serial dilution method; type: functional
[18] = test system: Candida albicans; experiment: Antifungal activity against Candida albicans NRRL Y-477 after 48 hrs by two fold serial dilution method; type: functional
Summary of the method: (§2)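 Two-fold serial broth dilution in a suitable broth, run only on compounds giving inhibition zones of at least 16 mm. Final concentrations were […]. Each 5 mL received 0.1 mL inoculum and was incubated 48 h at 28 °C. MIC was the lowest concentration without growth.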

[19] = test system: Saccharomyces cerevisiae; experiment: Antifungal activity against Saccharomyces cerevisiae after 48 hrs by two fold serial dilution method; type: functional; summary of the method: as §2
[20] = test system: Aspergillus niger; experiment: Antifungal activity against Aspergillus niger after 48 hrs by two fold serial dilution method; type: functional; summary of the method: as §2
[21] = Antioxidant activity assessed as DPPH free radical scavenging activity by spectrophotometric assay; type: physicochemical
Summary of the method: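 Sample solutions at several concentrations were added to 0.004% DPPH in methanol and incubated 60 min in the dark. Absorbance was read at 517 nm against a blank. Inhibition % = (A_blank − A_sample)/A_blank × 100, where the control contained all reagents except the test compound.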

Row | MIC [11] | MIC ([12]; ATCC 6633, 24 h) | MIC [14] | MIC ([15]; ATCC 13883, 24 h) | MIC [16] | MIC ([17]; ATCC 25922, 24 h) | MIC [18] | MIC [19] | MIC [20] | IC50 [21] | SMILES | diameter of the inhibition zone (DIZ) [1] | diameter of the inhibition zone (DIZ) [2] | diameter of the inhibition zone (DIZ) [3] | diameter of the inhibition zone (DIZ) [4] | diameter of the inhibition zone (DIZ) [5] | diameter of the inhibition zone (DIZ) [6] | diameter of the inhibition zone (DIZ) [7] | diameter of the inhibition zone (DIZ) [8] | diameter of the inhibition zone (DIZ) [9] | diameter of the inhibition zone (DIZ) [10] | further results
1 | inactive | 200 µg/mL (≈ 447 µM) | 200 µg/mL (≈ 447 µM) | 200 µg/mL (≈ 447 µM) | 200 µg/mL (≈ 447 µM) | 200 µg/mL (≈ 447 µM) | inactive | inactive | 100 µg/mL (≈ 223 µM) | 425 µg/mL (≈ 950 µM) | O=C(Cn1cc(CC(O)c2ccc(S(=O)(=O)c3ccccc3)cc2)nn1)c1ccccc1 (centres undefined) | 14 mm | 19 mm | inactive | 20 mm | 22 mm | 20 mm | 17 mm | 12 mm | inactive | 29 mm | MIC [13]: inactive
2 |  |  | 50 µg/mL (≈ 71.8 µM) | 100 µg/mL (≈ 144 µM) | 100 µg/mL (≈ 144 µM) | 100 µg/mL (≈ 144 µM) | inactive | inactive | 25 µg/mL (≈ 35.9 µM) | 150 µg/mL (≈ 215 µM) | CC(Cc1cn(CC(=O)c2ccc(F)cc2)nn1)(OCc1cn(CC(=O)c2ccc(F)cc2)nn1)c1ccc(S(=O)(=O)c2ccccc2)cc1 (centres undefined) | 27 mm | 15 mm | 17 mm | 26 mm | 26 mm | 27 mm | 25 mm | inactive | 15 mm | 34 mm | MIC ([11]; ATCC 29213, 24 h): 100 µg/mL (≈ 144 µM); MIC [12]: inactive; MIC ([13]; ATCC 9885, 24 h): 200 µg/mL (≈ 287 µM)
3 | inactive |  | 200 µg/mL (≈ 303 µM) | 200 µg/mL (≈ 303 µM) | 200 µg/mL (≈ 303 µM) | 200 µg/mL (≈ 303 µM) | inactive | 200 µg/mL (≈ 303 µM) | 50 µg/mL (≈ 75.7 µM) | 125 µg/mL (≈ 189 µM) | CC(Cc1cn(CC(=O)c2ccccc2)nn1)(OCc1cn(CC(=O)c2ccccc2)nn1)c1ccc(S(=O)(=O)c2ccccc2)cc1 (centres undefined) | inactive | 16 mm | 17 mm | 17 mm | 23 mm | 19 mm | 21 mm | 15 mm | 16 mm | 28 mm | MIC [12]: inactive; MIC ([13]; ATCC 9885, 24 h): 200 µg/mL (≈ 303 µM)
4 |  | 200 µg/mL (≈ 433 µM) | 200 µg/mL (≈ 433 µM) |  | 200 µg/mL (≈ 433 µM) |  | inactive | inactive | 50 µg/mL (≈ 108 µM) | 600 µg/mL (≈ 1300 µM) | CC(O)(Cc1cn(CC(=O)c2ccccc2)nn1)c1ccc(S(=O)(=O)c2ccccc2)cc1 (centres undefined) | 18 mm | 19 mm | 15 mm | 22 mm | 13 mm | 19 mm | 14 mm | 15 mm | 14 mm | 32 mm | MIC ([11]; ATCC 29213, 24 h): 200 µg/mL (≈ 433 µM); MIC [13]: inactive; MIC [15]: inactive; MIC [17]: inactive
